Laboratory results taken from ChEMBL document CHEMBL5046302, “Identification and Evaluation of Brominated Carbazoles as a Novel Antibiotic Adjuvant Scaffold in MRSA” (2022).
In brackets after ≈: the same amount, converted by molar mass.

Key:
Type in all cases: functional
Staphylococcus aureus [1] = assay: Potentiation of cefoxitin induced antibacterial activity against methicillin-resistant Staphylococcus aureus COL assessed as fold change in cefoxitin MIC at 50 uM after 18 hrs by CLSI protocol based broth microdilution assay
Staphylococcus aureus [2] = assay: Potentiation of cefoxitin induced antibacterial activity against methicillin-resistant Staphylococcus aureus USA300 assessed as fold change in cefoxitin MIC at 50 uM after 18 hrs by CLSI protocol based broth microdilution assay
Staphylococcus aureus [3] = assay: Potentiation of methicillin induced antibacterial activity against methicillin-resistant Staphylococcus aureus USA300 assessed as fold change in methicillin MIC at 50 uM after 18 hrs by CLSI protocol based broth microdilution assay
Staphylococcus aureus [4] = assay: Potentiation of ampicillin induced antibacterial activity against methicillin-resistant Staphylococcus aureus USA300 assessed as fold change in ampicillin MIC at 50 uM after 18 hrs by CLSI protocol based broth microdilution assay
Staphylococcus aureus [5] = assay: Potentiation of cefoxitin induced antibacterial activity against methicillin-resistant Staphylococcus aureus USA100 assessed as cefoxitin MIC at 50 uM after 18 hrs by CLSI protocol based broth microdilution assay
Staphylococcus aureus [6] = assay: Potentiation of ceftazidime induced antibacterial activity against methicillin-resistant Staphylococcus aureus USA100 assessed as fold change in ceftazidime MIC at 50 uM after 18 hrs by CLSI protocol based broth microdilution assay
Staphylococcus aureus [7] = assay: Potentiation of ampicillin induced antibacterial activity against methicillin-resistant Staphylococcus aureus USA100 assessed as fold change in ampicillin MIC at 50 uM after 18 hrs by CLSI protocol based broth microdilution assay
Staphylococcus aureus [8] = assay: Potentiation of oxacillin induced antibacterial activity against methicillin-resistant Staphylococcus aureus COL assessed as fold change in oxacillin MIC at 50 uM after 18 hrs by CLSI protocol based broth microdilution assay
Staphylococcus aureus [9] = assay: Potentiation of cefoxitin induced antibacterial activity against methicillin-resistant Staphylococcus aureus USA100 assessed as fold change in cefoxitin MIC at 50 uM after 18 hrs by CLSI protocol based broth microdilution assay
Staphylococcus aureus [10] = assay: Potentiation of oxacillin induced antibacterial activity against methicillin-resistant Staphylococcus aureus USA300 assessed as oxacillin MIC at 50 uM after 18 hrs by CLSI protocol based broth microdilution assay
Staphylococcus aureus [11] = assay: Potentiation of ceftazidime induced antibacterial activity against methicillin-resistant Staphylococcus aureus USA100 assessed as ceftazidime MIC at 50 uM after 18 hrs by CLSI protocol based broth microdilution assay
Staphylococcus aureus [12] = assay: Potentiation of methicillin induced antibacterial activity against methicillin-resistant Staphylococcus aureus USA300 assessed as methicillin MIC at 50 uM after 18 hrs by CLSI protocol based broth microdilution assay
Staphylococcus aureus [13] = assay: Potentiation of ceftazidime induced antibacterial activity against methicillin-resistant Staphylococcus aureus COL assessed as ceftazidime MIC at 50 uM after 18 hrs by CLSI protocol based broth microdilution assay
Staphylococcus aureus [14] = assay: Potentiation of methicillin induced antibacterial activity against methicillin-resistant Staphylococcus aureus ATCC 43300 assessed as methicillin MIC at 50 uM after 18 hrs by CLSI protocol based broth microdilution assay
Staphylococcus aureus [15] = assay: Potentiation of cefoxitin induced antibacterial activity against methicillin-resistant Staphylococcus aureus ATCC 43300 assessed as cefoxitin MIC at 50 uM after 18 hrs by CLSI protocol based broth microdilution assay
Staphylococcus aureus [16] = assay: Potentiation of ampicillin induced antibacterial activity against methicillin-resistant Staphylococcus aureus ATCC 43300 assessed as ampicillin MIC at 50 uM after 18 hrs by CLSI protocol based broth microdilution assay
Staphylococcus aureus [17] = assay: Potentiation of oxacillin induced antibacterial activity against methicillin-resistant Staphylococcus aureus COL assessed as oxacillin MIC at 50 uM after 18 hrs by CLSI protocol based broth microdilution assay
Staphylococcus aureus [18] = assay: Potentiation of methicillin induced antibacterial activity against methicillin-resistant Staphylococcus aureus COL assessed as fold change in methicillin MIC at 50 uM after 18 hrs by CLSI protocol based broth microdilution assay
Staphylococcus aureus [19] = assay: Potentiation of ceftazidime induced antibacterial activity against methicillin-resistant Staphylococcus aureus ATCC 43300 assessed as fold change in ceftazidime MIC at 50 uM after 18 hrs by CLSI protocol based broth microdilution assay
Staphylococcus aureus [20] = assay: Potentiation of methicillin induced antibacterial activity against methicillin-resistant Staphylococcus aureus ATCC 43300 assessed as fold change in methicillin MIC at 50 uM after 18 hrs by CLSI protocol based broth microdilution assay
Staphylococcus aureus [21] = assay: Potentiation of cefoxitin induced antibacterial activity against methicillin-resistant Staphylococcus aureus ATCC 43300 assessed as fold change in cefoxitin MIC at 50 uM after 18 hrs by CLSI protocol based broth microdilution assay
Staphylococcus aureus [22] = assay: Potentiation of ampicillin induced antibacterial activity against methicillin-resistant Staphylococcus aureus COL assessed as fold change in ampicillin MIC at 50 uM after 18 hrs by CLSI protocol based broth microdilution assay
Staphylococcus aureus [23] = assay: Potentiation of cefoxitin induced antibacterial activity against methicillin-resistant Staphylococcus aureus USA300 assessed as cefoxitin MIC at 50 uM after 18 hrs by CLSI protocol based broth microdilution assay
Staphylococcus aureus [24] = assay: Potentiation of ceftazidime induced antibacterial activity against methicillin-resistant Staphylococcus aureus COL assessed as fold change in ceftazidime MIC at 50 uM after 18 hrs by CLSI protocol based broth microdilution assay
Staphylococcus aureus [25] = assay: Potentiation of oxacillin induced antibacterial activity against methicillin-resistant Staphylococcus aureus ATCC 43300 assessed as oxacillin MIC at 50 uM after 18 hrs by CLSI protocol based broth microdilution assay
Staphylococcus aureus [26] = assay: Potentiation of cefoxitin induced antibacterial activity against methicillin-resistant Staphylococcus aureus COL assessed as cefoxitin MIC at 50 uM after 18 hrs by CLSI protocol based broth microdilution assay
Staphylococcus aureus [27] = assay: Antibacterial activity against methicillin-resistant Staphylococcus aureus ATCC 43300 assessed as inhibition of bacterial growth after 18 hrs by CLSI protocol based broth microdilution assay
Procedure, shortened: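 Broth microdilution MIC of carbazole alone vs MRSA ATCC 43300, tested up to 200 μM.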

Staphylococcus aureus [28] = assay: Potentiation of ampicillin induced antibacterial activity against methicillin-resistant Staphylococcus aureus ATCC 43300 assessed as fold change in ampicillin MIC at 50 uM after 18 hrs by CLSI protocol based broth microdilution assay
Staphylococcus aureus [29] = assay: Potentiation of ampicillin induced antibacterial activity against methicillin-resistant Staphylococcus aureus COL assessed as ampicillin MIC at 50 uM after 18 hrs by CLSI protocol based broth microdilution assay
Staphylococcus aureus [30] = assay: Potentiation of ceftazidime induced antibacterial activity against methicillin-resistant Staphylococcus aureus USA300 assessed as fold change in ceftazidime MIC at 50 uM after 18 hrs by CLSI protocol based broth microdilution assay
Staphylococcus aureus [31] = assay: Potentiation of oxacillin induced antibacterial activity against methicillin-resistant Staphylococcus aureus USA300 assessed as fold change in oxacillin MIC at 50 uM after 18 hrs by CLSI protocol based broth microdilution assay
Staphylococcus aureus [32] = assay: Upregulation of pbp2 gene expression in methicillin-resistant Staphylococcus aureus ATCC 43300 assessed as fold change by RT-PCR method

SMILES	fold change (FC) (Staphylococcus aureus [1])	fold change (FC) (Staphylococcus aureus [2])	fold change (FC) (Staphylococcus aureus [3])	fold change (FC) (Staphylococcus aureus [4])	MIC (Staphylococcus aureus [5]) [µg/mL]	fold change (FC) (Staphylococcus aureus [6])	fold change (FC) (Staphylococcus aureus [7])	fold change (FC) (Staphylococcus aureus [8])	fold change (FC) (Staphylococcus aureus [9])	MIC (Staphylococcus aureus [10]) [µg/mL]	MIC (Staphylococcus aureus [11]) [µg/mL]	MIC (Staphylococcus aureus [12]) [µg/mL]	MIC (Staphylococcus aureus [13]) [µg/mL]	MIC (Staphylococcus aureus [14]) [µg/mL]	MIC (Staphylococcus aureus [15]) [µg/mL]	MIC (Staphylococcus aureus [16]) [µg/mL]	MIC (Staphylococcus aureus [17]) [µg/mL]	fold change (FC) (Staphylococcus aureus [18])	fold change (FC) (Staphylococcus aureus [19])	MIC (Staphylococcus aureus [27]) [µM]	further results
Brc1ccc2[nH]c3ccc(Br)cc3c2c1	1	1	4	1	64	4	1	4	2	16	256	8	1020	2	32	16	128	1	1	> 200	fold change (FC) (Staphylococcus aureus [20]): 1; fold change (FC) (Staphylococcus aureus [21]): 2; fold change (FC) (Staphylococcus aureus [22]): 2; MIC (Staphylococcus aureus [23]): 64 µg/mL; fold change (FC) (Staphylococcus aureus [24]): 1; MIC (Staphylococcus aureus [25]): 8 µg/mL; MIC (Staphylococcus aureus [26]): 512 µg/mL; fold change (FC) (Staphylococcus aureus [28]): 1; MIC (Staphylococcus aureus [29]): 8 µg/mL; fold change (FC) (Staphylococcus aureus [30]): 1; fold change (FC) (Staphylococcus aureus [31]): 2
Brc1cccc2[nH]c3ccccc3c12	–	–	–	–	–	–	–	–	–	–	–	–	–	–	–	–	–	–	–	100 (≈ 24.6 µg/mL)	fold change (FC) (Staphylococcus aureus [32]): 2
Brc1cccc2c1[nH]c1ccccc12	1	2	4	1	16	2	4	1	16	16	256	8	1020	4	16	4	512	1	2	> 200	fold change (FC) (Staphylococcus aureus [32]): 2; fold change (FC) (Staphylococcus aureus [20]): 1; fold change (FC) (Staphylococcus aureus [21]): 4; fold change (FC) (Staphylococcus aureus [22]): 2; MIC (Staphylococcus aureus [23]): 16 µg/mL; fold change (FC) (Staphylococcus aureus [24]): 1; MIC (Staphylococcus aureus [25]): 4 µg/mL; MIC (Staphylococcus aureus [26]): 256 µg/mL; fold change (FC) (Staphylococcus aureus [28]): 8; MIC (Staphylococcus aureus [29]): 16 µg/mL; fold change (FC) (Staphylococcus aureus [30]): 1; fold change (FC) (Staphylococcus aureus [31]): 4
